In ChEMBL document CHEMBL4371006, “Discovery of N-[4-(Quinolin-4-yloxy)phenyl]benzenesulfonamides as Novel AXL Kinase Inhibitors” (J Med Chem, 2018):
One block for each compound: values may come before it. Calls of active or inactive are those of the source. The rule behind the calls is not given here.

Key:
[1] = Antitumor activity against AXL expressing mouse MXT cells allografted in mouse assessed as reduction in tumor size at 15 mg/kg, ip qd administered 21 consecutive days relative to control; format: functional; set-up: scale not given: the % may be the effect or the level left
Procedure, shortened: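 MXT mammary tumor cells implanted subcutaneously, grown to about 125 mm3, then dosed ip once daily for 21 consecutive days at 5 or 15 mg/kg vs vehicle, 7 animals/group; tumor size compared with vehicle after 3 weeks, survival also recorded.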

[2] = Antitumor activity against AXL expressing mouse MXT cells allografted in mouse assessed as prolongation of survival time at 5 to 15 mg/kg, ip qd administered 21 consecutive days; format: functional; conditions: read-out: MED
Procedure, shortened: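 MXT mammary tumour cells implanted subcutaneously and staged to about 125 mm3. Dosing then began: once daily ip for 21 consecutive days, at 5 or 15 mg/kg, alongside a vehicle group, with 7 animals per group. Survival in days was recorded for each animal and given as mean ± SD, and as T/C% against the vehicle group (vehicle = 100%).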

[3] = target: Tyrosine-protein kinase JAK3 (Homo sapiens) (UniProt P52333); assay: Inhibition of JAK3 (unknown origin) using fluorescence labeled peptide as substrate at 10 uM by IMAP assay
Procedure, shortened: (§1)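 Kinase selectivity profiling, run by a contract lab, with the test compound at 10 µmol/L in triplicate. In the IMAP format, the kinase phosphorylates a fluorescently labelled substrate peptide in solution. A binding solution of trivalent metal-based nanoparticles is then added to capture the phosphopeptide, and the drop in rotational speed is read as fluorescence polarization. Results are given as percent inhibition of each kinase.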

[4] = target: Epithelial discoidin domain-containing receptor 1 (Homo sapiens) (UniProt Q08345); assay: Inhibition of DDR1 (unknown origin) using biotinylated peptide as substrate at 10 uM by TR-FRET assay
[5] = target: Serine/threonine-protein kinase B-raf (Homo sapiens) (UniProt P15056); assay: Inhibition of BRAF (unknown origin) at 10 uM by reporter probe displacement binding assay
[6] = target: Receptor tyrosine-protein kinase erbB-2 (Homo sapiens) (UniProt P04626); assay: Binding affinity to ERBB2 (unknown origin) at 10 uM
Receptor tyrosine-protein kinase erbB-2 (Homo sapiens), sequence (P04626 whole entry): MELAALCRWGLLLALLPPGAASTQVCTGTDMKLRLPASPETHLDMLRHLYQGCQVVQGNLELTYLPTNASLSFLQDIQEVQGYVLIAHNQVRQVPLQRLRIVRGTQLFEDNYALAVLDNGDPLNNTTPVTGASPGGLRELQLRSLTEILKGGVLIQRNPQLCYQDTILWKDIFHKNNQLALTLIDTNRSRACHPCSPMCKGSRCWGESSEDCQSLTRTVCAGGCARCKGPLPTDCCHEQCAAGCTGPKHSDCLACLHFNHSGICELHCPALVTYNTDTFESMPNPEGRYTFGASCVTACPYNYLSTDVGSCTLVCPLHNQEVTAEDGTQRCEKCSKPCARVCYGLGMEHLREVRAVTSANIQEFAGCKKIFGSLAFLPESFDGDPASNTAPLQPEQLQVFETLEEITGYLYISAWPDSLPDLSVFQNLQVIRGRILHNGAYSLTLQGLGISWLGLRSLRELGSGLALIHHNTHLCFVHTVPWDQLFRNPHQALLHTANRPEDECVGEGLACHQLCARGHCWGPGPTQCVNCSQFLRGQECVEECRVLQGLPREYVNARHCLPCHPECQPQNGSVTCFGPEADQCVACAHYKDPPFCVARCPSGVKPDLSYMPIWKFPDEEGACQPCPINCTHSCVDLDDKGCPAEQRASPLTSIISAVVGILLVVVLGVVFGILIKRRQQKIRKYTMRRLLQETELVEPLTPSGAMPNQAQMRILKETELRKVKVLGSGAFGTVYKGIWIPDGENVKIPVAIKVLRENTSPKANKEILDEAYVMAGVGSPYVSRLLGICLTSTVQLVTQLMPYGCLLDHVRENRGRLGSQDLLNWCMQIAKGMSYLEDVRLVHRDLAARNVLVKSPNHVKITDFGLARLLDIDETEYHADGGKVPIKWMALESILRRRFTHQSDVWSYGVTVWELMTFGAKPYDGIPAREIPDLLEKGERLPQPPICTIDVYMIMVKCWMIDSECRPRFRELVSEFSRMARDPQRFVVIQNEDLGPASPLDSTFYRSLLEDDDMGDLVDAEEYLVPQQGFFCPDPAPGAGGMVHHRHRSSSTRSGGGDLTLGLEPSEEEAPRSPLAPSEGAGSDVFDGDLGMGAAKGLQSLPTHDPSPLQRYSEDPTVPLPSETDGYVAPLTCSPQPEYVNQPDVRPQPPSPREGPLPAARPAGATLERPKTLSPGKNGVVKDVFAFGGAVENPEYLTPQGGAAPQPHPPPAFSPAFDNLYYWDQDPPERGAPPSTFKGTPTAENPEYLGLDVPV
Procedure, shortened: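 HTRF kinase assay for HER2 at 10 µM compound, triplicate: biotinylated peptide phosphorylated, detected by europium cryptate anti-phospho antibody and streptavidin-XL665 TR-FRET; percent inhibition.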

[7] = target: Fibroblast growth factor receptor 3 (Homo sapiens) (UniProt P22607); assay: Inhibition of FGFR3 (unknown origin) using fluorescently-labeled peptide as substrate at 10 uM by IMAP fluorescence polarization assay
Fibroblast growth factor receptor 3 (Homo sapiens), sequence (P22607 23-806 limits assumed): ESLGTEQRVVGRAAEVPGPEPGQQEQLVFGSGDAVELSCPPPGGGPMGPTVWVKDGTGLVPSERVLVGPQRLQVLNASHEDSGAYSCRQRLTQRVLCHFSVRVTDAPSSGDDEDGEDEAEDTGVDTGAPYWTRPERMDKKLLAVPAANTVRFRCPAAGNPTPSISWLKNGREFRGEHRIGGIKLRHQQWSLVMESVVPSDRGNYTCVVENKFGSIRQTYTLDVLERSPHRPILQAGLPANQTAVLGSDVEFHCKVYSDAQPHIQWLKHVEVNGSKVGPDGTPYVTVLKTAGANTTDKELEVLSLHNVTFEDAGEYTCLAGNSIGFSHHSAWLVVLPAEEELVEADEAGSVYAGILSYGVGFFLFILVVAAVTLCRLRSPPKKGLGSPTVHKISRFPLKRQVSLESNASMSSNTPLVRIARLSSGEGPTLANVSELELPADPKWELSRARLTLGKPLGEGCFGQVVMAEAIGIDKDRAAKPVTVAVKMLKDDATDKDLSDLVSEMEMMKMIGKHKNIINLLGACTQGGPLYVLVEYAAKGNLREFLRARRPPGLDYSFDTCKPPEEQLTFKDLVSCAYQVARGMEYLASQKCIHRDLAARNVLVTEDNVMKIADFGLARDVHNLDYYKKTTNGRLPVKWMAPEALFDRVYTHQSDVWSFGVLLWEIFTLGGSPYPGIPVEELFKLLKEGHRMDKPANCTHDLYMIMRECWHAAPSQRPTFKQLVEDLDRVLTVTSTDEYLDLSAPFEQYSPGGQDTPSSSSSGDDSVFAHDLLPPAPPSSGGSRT

[8] = target: Fibroblast growth factor receptor 3 (Homo sapiens) (UniProt P22607); assay: Inhibition of FGFR3 (unknown origin) using fluorescence labeled peptide as substrate at 10 uM by IMAP assay
Procedure, shortened: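 IMAP fluorescence-polarization kinase assay at 10 µmol/L compound, run in triplicate by a contract lab. A fluorescently labeled substrate peptide is phosphorylated, then nanoparticles carrying trivalent metal bind the phosphopeptide and slow its rotation. Read-out is fluorescence polarization, expressed as percent inhibition.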

[9] = target: Tyrosine-protein kinase SYK (Homo sapiens) (UniProt P43405); assay: Binding affinity to SYK (unknown origin) at 10 uM
[10] = target: Receptor-type tyrosine-protein kinase FLT3 (Homo sapiens) (UniProt P36888); assay: Inhibition of FLT3 (unknown origin) using biotinylated peptide as substrate at 10 uM by TR-FRET assay
Receptor-type tyrosine-protein kinase FLT3 (Homo sapiens), sequence (P36888 whole entry): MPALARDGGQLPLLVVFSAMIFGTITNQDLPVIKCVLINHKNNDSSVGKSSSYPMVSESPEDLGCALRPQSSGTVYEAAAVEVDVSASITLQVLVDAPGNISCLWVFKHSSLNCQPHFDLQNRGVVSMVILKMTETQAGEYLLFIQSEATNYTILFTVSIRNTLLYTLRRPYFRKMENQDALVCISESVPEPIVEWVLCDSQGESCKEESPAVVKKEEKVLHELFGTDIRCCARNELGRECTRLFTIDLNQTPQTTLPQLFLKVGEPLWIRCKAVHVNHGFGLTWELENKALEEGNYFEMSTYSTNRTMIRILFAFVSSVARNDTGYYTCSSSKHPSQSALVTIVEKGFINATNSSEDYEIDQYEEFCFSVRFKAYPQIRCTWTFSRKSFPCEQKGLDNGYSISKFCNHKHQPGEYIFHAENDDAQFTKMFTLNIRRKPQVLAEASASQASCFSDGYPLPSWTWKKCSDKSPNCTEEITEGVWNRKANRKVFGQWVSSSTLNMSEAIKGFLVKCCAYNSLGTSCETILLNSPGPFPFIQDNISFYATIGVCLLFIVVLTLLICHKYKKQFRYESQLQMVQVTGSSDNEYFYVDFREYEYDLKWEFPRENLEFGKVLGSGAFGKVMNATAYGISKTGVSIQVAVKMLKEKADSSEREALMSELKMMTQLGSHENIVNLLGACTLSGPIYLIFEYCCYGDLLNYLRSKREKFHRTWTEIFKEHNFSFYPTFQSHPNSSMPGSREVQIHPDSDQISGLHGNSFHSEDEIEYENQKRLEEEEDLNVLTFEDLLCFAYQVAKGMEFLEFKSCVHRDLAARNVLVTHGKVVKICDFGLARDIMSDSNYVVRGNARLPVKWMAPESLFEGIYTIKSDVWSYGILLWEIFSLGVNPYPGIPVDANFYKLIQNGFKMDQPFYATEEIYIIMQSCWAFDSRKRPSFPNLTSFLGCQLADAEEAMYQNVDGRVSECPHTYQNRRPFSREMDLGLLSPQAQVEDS

[11] = target: Proto-oncogene tyrosine-protein kinase receptor Ret (Homo sapiens) (UniProt P07949); assay: Inhibition of RET (unknown origin) using fluorescence labeled peptide as substrate at 10 uM by IMAP assay; procedure, shortened: as §1
[12] = target: Tyrosine-protein kinase SYK (Homo sapiens) (UniProt P43405); assay: Inhibition of SYK (unknown origin) using fluorescence labeled peptide as substrate at 10 uM by IMAP assay
[13] = target: Receptor tyrosine-protein kinase erbB-2 (Homo sapiens) (UniProt P04626); assay: Inhibition of ERBB2 (unknown origin) using biotinylated peptide as substrate at 10 uM by TR-FRET assay
[14] = target: Tyrosine-protein kinase CSK (Homo sapiens, UniProt P41240); assay: Inhibition of CSK (unknown origin) using fluorescently-labeled peptide as substrate at 10 uM by IMAP fluorescence polarization assay
[15] = target: Serine/threonine-protein kinase TBK1 (Homo sapiens, UniProt Q9UHD2); assay: Binding affinity to TBK1 in SILAC-labeled human MDA-MB-231 cells lysate by mass spectrometry based kinAffinity assay; format: subcellular
Serine/threonine-protein kinase TBK1, sequence (Q9UHD2 whole entry): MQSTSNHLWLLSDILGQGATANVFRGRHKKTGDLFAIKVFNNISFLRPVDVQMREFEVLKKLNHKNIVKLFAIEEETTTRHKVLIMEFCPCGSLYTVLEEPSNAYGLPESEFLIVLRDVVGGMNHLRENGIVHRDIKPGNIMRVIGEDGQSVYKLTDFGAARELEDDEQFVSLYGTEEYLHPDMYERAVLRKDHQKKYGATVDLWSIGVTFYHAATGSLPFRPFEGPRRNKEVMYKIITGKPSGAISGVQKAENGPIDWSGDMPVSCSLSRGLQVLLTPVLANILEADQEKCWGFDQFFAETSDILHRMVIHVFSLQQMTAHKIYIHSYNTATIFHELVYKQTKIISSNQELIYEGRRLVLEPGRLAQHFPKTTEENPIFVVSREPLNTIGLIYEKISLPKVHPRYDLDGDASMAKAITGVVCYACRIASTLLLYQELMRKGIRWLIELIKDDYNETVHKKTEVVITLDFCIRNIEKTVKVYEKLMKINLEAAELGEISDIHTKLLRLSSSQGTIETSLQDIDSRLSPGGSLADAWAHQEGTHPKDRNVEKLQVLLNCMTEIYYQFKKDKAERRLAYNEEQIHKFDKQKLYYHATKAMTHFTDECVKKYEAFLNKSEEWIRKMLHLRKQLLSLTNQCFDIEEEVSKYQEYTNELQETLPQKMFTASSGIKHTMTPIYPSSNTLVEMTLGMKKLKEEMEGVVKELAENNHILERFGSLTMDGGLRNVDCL
Procedure, shortened: (§2)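 MDA-MB-231 lysate applied to KinAffinity matrix of immobilized broadband kinase inhibitors at graded densities to obtain BC50 per target. Competition then run with increasing free compound to give CC50; Kd derived by Cheng-Prusoff. Two competition experiments in parallel to check equilibrium, one with lysate pre-incubated with compound before adding matrix. Quantitation by mass spectrometry.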

[16] = target: Serine/threonine-protein kinase SIK3 (Homo sapiens, UniProt Q9Y2K2); assay: Binding affinity to QSK in SILAC-labeled human MDA-MB-231 cells lysate by mass spectrometry based kinAffinity assay; format: subcellular; procedure, shortened: as §2
[17] = target: Dual specificity mitogen-activated protein kinase kinase 5 (Homo sapiens, UniProt Q13163); assay: Binding affinity to MAP2K5 in SILAC-labeled human MDA-MB-231 cells lysate by mass spectrometry based kinAffinity assay; format: subcellular
Dual specificity mitogen-activated protein kinase kinase 5, sequence (Q13163 whole entry): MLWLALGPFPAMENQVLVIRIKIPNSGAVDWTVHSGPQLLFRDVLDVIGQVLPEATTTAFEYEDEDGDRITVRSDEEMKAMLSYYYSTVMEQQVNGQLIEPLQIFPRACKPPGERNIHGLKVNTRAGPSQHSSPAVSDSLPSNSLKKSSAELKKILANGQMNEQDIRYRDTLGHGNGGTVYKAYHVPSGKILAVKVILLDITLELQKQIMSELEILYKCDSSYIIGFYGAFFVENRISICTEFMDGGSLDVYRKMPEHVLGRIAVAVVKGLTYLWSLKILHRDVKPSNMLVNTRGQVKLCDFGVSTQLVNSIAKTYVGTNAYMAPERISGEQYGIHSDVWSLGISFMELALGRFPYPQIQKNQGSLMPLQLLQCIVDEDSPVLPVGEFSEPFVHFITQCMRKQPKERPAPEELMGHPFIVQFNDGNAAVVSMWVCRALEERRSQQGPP
Procedure, shortened: (§3)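 Chemical proteomics: MDA-MB-231 lysate bound to matrix of immobilized broad kinase inhibitors at several densities (BC50), then competed with increasing free compound (CC50); proteins quantified by mass spectrometry, Kd via Cheng-Prusoff. Two competition formats run in parallel to check equilibrium.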

[18] = target: Delta(3,5)-Delta(2,4)-dienoyl-CoA isomerase, mitochondrial (Homo sapiens, UniProt Q13011); assay: Binding affinity to ECH1 in SILAC-labeled human MDA-MB-231 cells lysate by mass spectrometry based kinAffinity assay; format: subcellular; procedure, shortened: as §3
Delta(3,5)-Delta(2,4)-dienoyl-CoA isomerase, mitochondrial, sequence (Q13011 whole entry): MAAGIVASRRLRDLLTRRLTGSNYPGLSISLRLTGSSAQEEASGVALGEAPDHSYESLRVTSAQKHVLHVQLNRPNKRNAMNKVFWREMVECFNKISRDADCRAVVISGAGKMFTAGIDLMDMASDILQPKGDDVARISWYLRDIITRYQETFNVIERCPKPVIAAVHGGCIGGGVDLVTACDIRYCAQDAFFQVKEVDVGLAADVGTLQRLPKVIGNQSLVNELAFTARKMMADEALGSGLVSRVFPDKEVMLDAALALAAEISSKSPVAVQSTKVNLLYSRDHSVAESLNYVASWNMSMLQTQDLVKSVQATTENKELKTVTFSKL

[19] = Toxicity in SCID/beige mouse xenografted with human MDA-MB-231 cells assessed as body weight gain at 30 mg/kg, ip bid measured 3 times per week starting at day 12; format: organism-based; conditions: in vivo
[20] = target: Cyclin-dependent kinase 17 (Homo sapiens, UniProt Q00537); assay: Binding affinity to PCTK2 in SILAC-labeled human MDA-MB-231 cells lysate by mass spectrometry based kinAffinity assay; format: subcellular; procedure, shortened: as §2
Cyclin-dependent kinase 17, sequence (Q00537 whole entry): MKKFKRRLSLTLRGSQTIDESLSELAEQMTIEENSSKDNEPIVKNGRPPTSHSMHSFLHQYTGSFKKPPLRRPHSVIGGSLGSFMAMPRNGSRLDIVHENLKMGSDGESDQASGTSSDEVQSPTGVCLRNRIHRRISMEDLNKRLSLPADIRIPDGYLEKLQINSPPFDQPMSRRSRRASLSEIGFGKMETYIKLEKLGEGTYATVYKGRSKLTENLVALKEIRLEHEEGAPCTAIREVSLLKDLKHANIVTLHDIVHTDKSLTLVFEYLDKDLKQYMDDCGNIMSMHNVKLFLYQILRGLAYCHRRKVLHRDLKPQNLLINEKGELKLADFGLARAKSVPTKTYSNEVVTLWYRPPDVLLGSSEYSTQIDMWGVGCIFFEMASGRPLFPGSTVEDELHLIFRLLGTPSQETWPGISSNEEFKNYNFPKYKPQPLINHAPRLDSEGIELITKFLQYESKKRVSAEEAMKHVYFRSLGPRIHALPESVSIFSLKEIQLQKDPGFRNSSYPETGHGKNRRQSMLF

[21] = target: Hepatocyte growth factor receptor (Homo sapiens, UniProt P08581); assay: Binding affinity to c-MET in SILAC-labeled human MDA-MB-231 cells lysate by mass spectrometry based kinAffinity assay; format: subcellular; procedure, shortened: as §2
MDA-MB-231 = assay: Antitumor activity against human MDA-MB-231 cells xenografted in mouse assessed as tumor growth inhibition at 30 mg/kg, ip bid measured 3 times per week starting at day 12; format: functional, organism-based
Procedure, shortened: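 Female SCID/Beige mice inoculated with 2 x 10^6 MDA-MB-231 cells in HBSS:Matrigel (1:1) into third mammary fat pad under ketamine/xylazine. Test agent 30 mg/kg ip twice daily (12 h apart) in PEG400/H2O 70:30, or paclitaxel 10 mg/kg iv three times weekly; 10 mice/group. Tumors measured three times weekly from day 12; lungs and lymph nodes excised, formalin-fixed, nodes H&E-scored (mean ± SEM).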

Compound: COc1cc2c(Oc3ccc(NS(=O)(=O)c4cc(F)ccc4F)cc3F)ccnc2cc1OCCCN1CCCC(C)C1 (configuration not stated)
Activity [1]: 40%
minimal effective dose [2]: 5 mg/kg

inhibition [3]: Active
inhibition [4]: Active
inhibition [5]: Active
inhibition [6]: Active
inhibition [7]: Active
inhibition [8]: Active
inhibition [9]: Active
inhibition [10]: Active
inhibition [11]: Active
inhibition [12]: Active
inhibition [13]: Active
inhibition [14]: Active
Compound: COc1cc2c(Oc3ccc(NS(=O)(=O)c4ccccc4C(F)(F)F)cc3F)ccnc2cc1OCCCN1CCN(C)CC1

Kd(free) [15]: 3.273 µM
Kd(free) [16]: 7.63 µM
Kd(free) [17]: 0.539 µM
Compound: COc1cc2c(Oc3ccc(NS(=O)(=O)c4c(F)cccc4F)cc3F)ccnc2cc1OCCCN1CCN(C)CC1

Kd(free) [18]: 2.857 µM
Kd(free) [20]: > 7.651 µM
Kd(free) [21]: 0.041 µM
Compound: COc1cc2c(Oc3ccc(NS(=O)(=O)c4cc(F)ccc4F)cc3F)ccnc2cc1OCCCN1CCN(C)CC1
Activity [19]: Toxic
TGI (MDA-MB-231): Active
